One series relates to KB. The experiment in a line: Cytotoxicity against human KB cells. In kind it is functional, cell-based. The gist of the method:
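KB3.1 was one of 12 human lines tested with nano-assembly formulations. Cells were seeded, then exposed after 24 h to 0.1–200 µM in DMEM or RPMI with 10% FBS at 37 °C and 5% CO2 for 72 h. MTS was read at 490 nm after 2–5 h. Six replicates per concentration; IC50 relative to untreated cells.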

For series [1], the system named is A673. The experiment in a line: Cytotoxicity against human A673 cells after 96 hrs by MTS assay. In kind it is functional, cell-based. The following applies: A673, 96 h. The gist of the method:
(§1)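 Human Ewing sarcoma A673 and rhabdomyosarcoma RMS-1 cells were grown in DMEM or RPMI with 10% FCS, penicillin and streptomycin at 37 °C under 5% CO2. […] MTS was then added for 2–5 h and absorbance read at 490 nm. Six replicates per concentration; IC50 versus untreated cells.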
(In general: Formazan colour is commonly taken as a measure of viable cells.)

Series [2] is described as follows: Cytotoxicity against human RMS1 cells after 96 hrs by MTS assay. The series is classed as functional, cell-based. The note with it: RMS1, 96 h. The gist of the method: as §1
Series [3] has as its system Plasma. The experiment in a line: Drug metabolism in mouse plasma assessed as 4-HO-IFO level measured after 2 to 24 hrs by HPLC-MS/MS method. In kind it is ADME, cell-free. In a few lines: (§2)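 Prodrugs, from acetonitrile stocks as bulk form or nano-assemblies, were incubated in mouse plasma at 37 °C for up to 24 h. 4-HO-IFO was trapped as its semicarbazone with semicarbazide (2 M in pH 7.4 buffer). It was quantified alongside the parent by isocratic C18 HPLC-ESI(+)-MS/MS with MRM, using hexamethyl phosphoramide as internal standard, over 50–5000 ng/mL. Results are given in ng/mL.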

In series [4] the test system is Plasma. The series can be described thus: Drug metabolism in mouse plasma assessed as 4-HO-IFO level measured after 2 hrs by HPLC-MS/MS method. The series is classed as ADME, cell-free. The gist of the method:
as §2

The subject of series [5] is Plasma. The experiment in a line: Drug metabolism in mouse plasma assessed as 4-HO-IFO release measured after 0.5 hrs by HPLC-MS/MS method. The series is classed as ADME, cell-free. In a few lines: as §2
The subject of series [6] is A673. The experiment in a line: Cytotoxicity against human A673 cells after 72 hrs by MTS assay. The series is classed as functional, cell-based. The note with it: A673, 72 h. The gist of the method:
as §1

Series [7] in a line: Cytotoxicity against human RMS1 cells after 72 hrs by MTS assay. In kind it is functional, cell-based. The note with it: RMS1, 72 h. In a few lines:
as §1

Series [8] deals with Plasma. The series can be described thus: Drug metabolism in mouse plasma assessed as 4-HO-IFO level measured after 6 hrs by HPLC-MS/MS method. In kind it is ADME, cell-free. The gist of the method: as §2
For series [9], the system named is Plasma. The series can be described thus: Drug metabolism in mouse plasma assessed as 4-HO-IFO release measured after 2 hrs by HPLC-MS/MS method. The series is classed as ADME, cell-free. In a few lines: as §2
Series [10] deals with Plasma. The series can be described thus: Drug metabolism in mouse plasma assessed as 4-HO-IFO release measured after 4 hrs by HPLC-MS/MS method. The series is classed as ADME, cell-free. In a few lines:
as §2

Usually IC50 stands for the concentration that gives 50% inhibition. Lower therefore signals higher potency. `CO[C@@H]1CCOP(=O)(NCCCl)N1CCCl` (some centres not stated) gave an IC50 in the series on KB of 20 µM.

The compound `CO[C@H]1CCOP(=O)(NCCCl)N1CCCl` (some centres not stated) had an IC50 in the series with KB of 22 µM.

In the case of `CC(C)CCCC(C)CCOC1CCOP(=O)(NCCCl)N1CCCl` (configuration not stated), the IC50 in the series with A673 [1] came to 24.5 µM; in [2], 11.3 µM. Further, the Stability result in the series with Plasma [3] is reported as “Stable”. In addition, the Drug metabolism entry was “metabolite_detected” in the series with Plasma [4] and 200 ng/mL in the series with Plasma [5].

Consider `COC1CCOP(=O)(NCCCl)N1CCCl` (mixture of isomers), for which the values for the IC50 (in the series on A673 [6]; in series [7]) were 1.5 µM and 3.8 µM, respectively. The Drug metabolism result in the series with Plasma [8] was “metabolite_detected”; with Plasma [4], “metabolite_detected”; with Plasma [9], 1250 ng/mL.

On to `CCCCCOC1CCOP(=O)(NCCCl)N1CCCl` (mixture of isomers), for which the IC50 with A673 [6] amounted to 17.7 µM; in [7], 5.3 µM.

For the compound `CC(C)=CCC/C(C)=C/COC1CCOP(=O)(NCCCl)N1CCCl` (mixture of isomers), the half-maximal inhibitory concentration (IC50) amounted to 25.3 µM in the series with A673 [6] and 9.3 µM in [7]. The Stability entry in the series with Plasma [3] is recorded as “Stable”. The Drug metabolism was 350 ng/mL with Plasma [10] and “metabolite_detected” with Plasma [4].

On to `CC(C)=CCC/C(C)=C/CC/C(C)=C/COC1CCOP(=O)(NCCCl)N1CCCl` (mixture of isomers), for which the Stability result with Plasma [3] is listed as “Stable”. Also, the Drug metabolism result in the series with Plasma [4] was “metabolite_detected”; in the series with Plasma [5] it was 700 ng/mL.

The values are drawn from ChEMBL document CHEMBL3393029, “Preactivated oxazaphosphorines designed for isophosphoramide mustard delivery as bulk form or nanoassemblies: synthesis and proof of concept” (J Med Chem, 2015).
